The text below walks through data of ChEMBL document CHEMBL1133084, “Synthesis of novel 3,7-substituted-2-(3',4'-dihydroxyphenyl)flavones with improved antioxidant activity” (J Med Chem, 2000).

One may read the IC50 as the concentration needed to halve the response being measured.

Assay [1] is filed under the species Rattus norvegicus. The assay can be described thus: Inhibitory effect on the oxidative degradation of membrane lipids (lipid peroxidation assay) in microsomes of rat. In kind it is functional. In a few lines:
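Liver microsomes from male Wistar rats (200–220 g), washed in 50 mM Tris-HCl pH 7.4 and heat-inactivated at 100 °C ≥2 min, then diluted to 1.5 mg/mL. Peroxidation started with 10 μM FeSO4; final DMSO ≤2.5%. TBA-reactive substances sampled at 0–60 min and absorbance read at 535-600 nm after heating. IC50 interpolated from % inhibition at several concentrations; mean ± SEM, n = 3-5.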

A short description of assay [2]: Antioxidant activity was determined using trolox equivalent antioxidant capacity assay. In kind it is functional. In a few lines:
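ABTS (1.23 mg/mL) and ABAP (3.96 mg/mL) in 50 mM phosphate buffer pH 7.4 heated 70 °C for 20 min to generate ABTS radical. Test compound (stock in N2-purged DMSO:water 1:1; final DMSO ≤0.25%) incubated with ABTS•+ solution 5 min at 37 °C. Absorbance read at 734 nm. Trolox calibration 0–20 μM; TEAC = mM trolox equivalent to 1 mM compound.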

Molecule `C[N+](C)(C)CCCCCCOc1c(-c2ccc(O)c(O)c2)oc2ccccc2c1=O` showed an IC50 in assay [1] of 1400 nM. Further, the Activity in assay [2] amounted to 4.3 mM.
Molecule `O=c1cc(-c2ccc(O)c(O)c2)oc2cc(OCCO)ccc12` had an IC50 in assay [1] of 16400 nM. In assay [2], the Activity came out at 4.3 mM.
For `C[N+](C)(C)CCCOc1ccc2c(=O)cc(-c3ccc(O)c(O)c3)oc2c1`, in that order: 37300 nM and 1.9 mM.
In the case of `C[N+](C)(C)CCCOc1c(-c2ccc(O)c(O)c2)oc2cc(O)ccc2c1=O`, the IC50 in assay [1] was found to be 3800 nM. Also, in assay [2], the Activity was 5.1 mM.
For the molecule `O=c1c(OCCO)c(-c2ccc(O)c(O)c2)oc2cc(O)ccc12`, half-maximal inhibition in assay [1] (IC50) was put at 21700 nM. Besides, in assay [2], the Activity came to 3.4 mM.
For `COc1ccc2c(=O)cc(-c3ccc(O)c(O)c3)oc2c1`, in that order: 2500 nM and 3.3 mM.
For `C[N+](C)(C)CCCOc1c(-c2ccc(O)c(O)c2)oc2ccccc2c1=O`, the IC50 in assay [1] came to 1200 nM. Further, the Activity in assay [2] was determined as 4.2 mM.
`C[N+](C)(C)CCCCCCCCOc1c(-c2ccc(O)c(O)c2)oc2ccccc2c1=O` had a 50% inhibitory concentration (IC50) in assay [1] of 1000 nM. Further, in assay [2], the Activity stood at 3.3 mM.
On the same counts, the results for `O=c1c(OCCO)c(-c2ccc(O)c(O)c2)oc2ccccc12` are 600 nM and 4.4 mM.
In assay [1], `CN(C)CCCOc1c(-c2ccc(O)c(O)c2)oc2ccccc2c1=O` yielded an IC50 of 1000 nM. In assay [2], the Activity was found to be 3.4 mM.
In turn, `O=C(O)COc1c(-c2ccc(O)c(O)c2)oc2ccccc2c1=O` showed an IC50 in assay [1] of 6500 nM. Also, in assay [2], the Activity amounted to 7.6 mM.
For `O=c1c(O)c(-c2ccc(O)c(O)c2)oc2ccccc12`, in that order: 1800 nM and 4.5 mM.
For `O=c1c(O)c(-c2ccc(O)c(O)c2)oc2cc(OCCO)ccc12`, in that order: 13800 nM and 4.9 mM.
For `O=c1cc(-c2ccc(O)c(O)c2)oc2cc(O)ccc12`, in that order: 11000 nM and 4.3 mM.
As to `CN(C)CCCOc1ccc2c(=O)cc(-c3ccc(O)c(O)c3)oc2c1`, the IC50 in assay [1] turned out to be 8100 nM. For the same molecule, the Activity in assay [2] came out at 2.9 mM.
On the same counts, the results for `COc1c(-c2ccc(O)c(O)c2)oc2ccccc2c1=O` are 1300 nM and 4.4 mM.
On the same counts, the results for `O=c1c(O)c(-c2ccc(O)c(O)c2)oc2cc(O)ccc12` [FISETIN] are 200 nM and 5.6 mM.
For `COc1c(-c2ccc(O)c(O)c2)oc2cc(O)ccc2c1=O`, in that order: 1600 nM and 5.9 mM.
